The source made the active and inactive calls.
Legend:
Mus musculus [1] = assay: Anticonvulsant activity in CF-1 mouse model of maximal electroshock-induced seizure assessed as suppression of tonic hind limb extension at 30 mg/kg, ip measured at 0.5 hrs post dose; assay type: functional, organism-based
Procedure, shortened: (§1)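 Mice dosed i.p. and given maximal electroshock at 50 mA. Read-out is protection, reported as number protected / number tested at 0.25, 0.5, 1 and 4 h after dosing.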

Mus musculus [2] = assay: Anticonvulsant activity in CF-1 mouse model of maximal electroshock-induced seizure assessed as suppression of tonic hind limb extension at 100 mg/kg, ip measured at 0.5 hrs post dose; assay type: functional, organism-based; procedure, shortened: as §1
Mus musculus [3] = assay: Anticonvulsant activity in CF-1 mouse model of maximal electroshock-induced seizure assessed as suppression of tonic hind limb extension at 300 mg/kg, ip measured at 0.5 hrs post dose; assay type: functional, organism-based; procedure, shortened: as §1
Mus musculus [4] = assay: Anticonvulsant activity in CF-1 mouse model of maximal electroshock-induced seizure assessed as suppression of tonic hind limb extension at 30 mg/kg, ip measured at 4 hrs post dose; assay type: functional, organism-based; procedure, shortened: as §1
Mus musculus [5] = assay: Anticonvulsant activity in CF-1 mouse model of maximal electroshock-induced seizure assessed as suppression of tonic hind limb extension at 100 mg/kg, ip measured at 4 hrs post dose; assay type: functional, organism-based; procedure, shortened: as §1
Mus musculus [6] = assay: Anticonvulsant activity in CF-1 mouse model of maximal electroshock-induced seizure assessed as suppression of tonic hind limb extension at 300 mg/kg, ip measured at 4 hrs post dose; assay type: functional, organism-based; procedure, shortened: as §1
Mus musculus [7] = assay: Anticonvulsant activity in CF-1 mouse model of subcutaneous pentylenetetrazole-induced seizure assessed as reduction in convulsions at 30 mg/kg, ip measured at 0.5 hrs post dose; assay type: functional, organism-based
Procedure, shortened: (§2)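 Mice dosed i.p., then given pentylenetetrazole 85 mg/kg in 0.9% NaCl s.c. into the posterior midline of the neck. Seizures watched for at least 30 min. Scored as protected / tested at 0.5 and 4 h.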

Mus musculus [8] = assay: Anticonvulsant activity in CF-1 mouse model of subcutaneous pentylenetetrazole-induced seizure assessed as reduction in convulsions at 100 mg/kg, ip measured at 0.5 hrs post dose; assay type: functional, organism-based; procedure, shortened: as §2
Mus musculus [9] = assay: Anticonvulsant activity in CF-1 mouse model of subcutaneous pentylenetetrazole-induced seizure assessed as reduction in convulsions at 300 mg/kg, ip measured at 0.5 hrs post dose; assay type: functional, organism-based; procedure, shortened: as §2
Mus musculus [10] = assay: Anticonvulsant activity in CF-1 mouse model of subcutaneous pentylenetetrazole-induced seizure assessed as reduction in convulsions at 30 mg/kg, ip measured at 4 hrs post dose; assay type: functional, organism-based; procedure, shortened: as §2
Mus musculus [11] = assay: Anticonvulsant activity in CF-1 mouse model of subcutaneous pentylenetetrazole-induced seizure assessed as reduction in convulsions at 100 mg/kg, ip measured at 4 hrs post dose; assay type: functional, organism-based; procedure, shortened: as §2
Mus musculus [12] = assay: Anticonvulsant activity in CF-1 mouse model of subcutaneous pentylenetetrazole-induced seizure assessed as reduction in convulsions at 300 mg/kg, ip measured at 4 hrs post dose; assay type: functional, organism-based; procedure, shortened: as §2
[13] = Neurotoxicity in CF-1 mouse at 30 mg/kg, ip measured after 0.5 hrs by rotarod test; assay type: toxicity, organism-based; conditions: in vivo
Procedure, shortened: (§3)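 Mice dosed i.p. were placed on a 1 in. knurled rod turning at 6 rpm. Toxicity was scored as failure to keep balance for at least 1 min, i.e. falling off three or more times. Results are reported as animals showing toxicity / animals tested at each time point.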

[14] = Neurotoxicity in CF-1 mouse at 300 mg/kg, ip measured after 0.5 hrs by rotarod test; assay type: toxicity, organism-based; conditions: in vivo; procedure, shortened: as §3
[15] = Neurotoxicity in CF-1 mouse at 30 mg/kg, ip measured after 4 hrs by rotarod test; assay type: toxicity, organism-based; conditions: in vivo; procedure, shortened: as §3
[16] = Neurotoxicity in CF-1 mouse at 100 mg/kg, ip measured after 4 hrs by rotarod test; assay type: toxicity, organism-based; conditions: in vivo; procedure, shortened: as §3
[17] = Neurotoxicity in CF-1 mouse at 300 mg/kg, ip measured after 4 hrs by rotarod test; assay type: toxicity, organism-based; conditions: in vivo; procedure, shortened: as §3
[18] = Mutagenicity in Salmonella typhimurium TA100 assessed as mutagenicity index at 50 to 500 ug/plate preincubated for 30 mins followed by top agar addition and measured after 48 hrs in presence of liver S9 fraction by Ames test; assay type: toxicity, subcellular; conditions: salmonella enterica subsp. enterica serovar typhimurium, s9, 48 h
Procedure, shortened: (§4)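 Ames plate incorporation in S. typhimurium TA100 or TA1535, with or without S9. Overnight culture, compound in DMSO (50–500 µg per plate) and buffer or S9 mix preincubated 30 min at 37 °C, then top agar on glucose minimal agar. Incubated 48 h at 37 °C, revertants counted in triplicate. Vehicle negative control; NaN3 (−S9) and 2AA (+S9) positive controls. MI = revertants with compound / negative-control revertants; MI ≥ 2 with dose-response counts as positive.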

[19] = Mutagenicity in Salmonella typhimurium TA100 assessed as mutagenicity index at 50 to 500 ug/plate preincubated for 30 mins followed by top agar addition and measured after 48 hrs in absence of liver S9 fraction by Ames test; assay type: toxicity; conditions: salmonella enterica subsp. enterica serovar typhimurium, s9, 48 h; procedure, shortened: as §4
[20] = Mutagenicity in Salmonella typhimurium TA1535 assessed as mutagenicity index at 50 to 500 ug/plate preincubated for 30 mins followed by top agar addition and measured after 48 hrs in presence of liver S9 fraction by Ames test; assay type: toxicity, subcellular; conditions: salmonella enterica subsp. enterica serovar typhimurium, s9, 48 h; procedure, shortened: as §4
[21] = Mutagenicity in Salmonella typhimurium TA1535 assessed as mutagenicity index at 50 to 500 ug/plate preincubated for 30 mins followed by top agar addition and measured after 48 hrs in absence of liver S9 fraction by Ames test; assay type: toxicity; conditions: salmonella enterica subsp. enterica serovar typhimurium, s9, 48 h; procedure, shortened: as §4
Salmonella typhimurium [22] = assay: Antimutagenic activity against Salmonella typhimurium TA100 assessed as inhibition of NaN3-induced mutation at 500 ug/plate preincubated for 30 mins followed by top agar addition and measured after 48 hrs in presence of liver S9 fraction by Ames test relative to control; assay type: organism-based; conditions: salmonella enterica subsp. enterica serovar typhimurium, s9, 48 h
Salmonella typhimurium [23] = assay: Antimutagenic activity against Salmonella typhimurium TA100 assessed as inhibition of NaN3-induced mutation at 250 ug/plate preincubated for 30 mins followed by top agar addition and measured after 48 hrs in presence of liver S9 fraction by Ames test relative to control; assay type: organism-based; conditions: salmonella enterica subsp. enterica serovar typhimurium, s9, 48 h
Salmonella typhimurium [24] = assay: Antimutagenic activity against Salmonella typhimurium TA100 assessed as inhibition of NaN3-induced mutation at 100 ug/plate preincubated for 30 mins followed by top agar addition and measured after 48 hrs in presence of liver S9 fraction by Ames test relative to control; assay type: organism-based; conditions: salmonella enterica subsp. enterica serovar typhimurium, s9, 48 h
Salmonella typhimurium [25] = assay: Antimutagenic activity against Salmonella typhimurium TA100 assessed as inhibition of NaN3-induced mutation at 50 ug/plate preincubated for 30 mins followed by top agar addition and measured after 48 hrs in presence of liver S9 fraction by Ames test relative to control; assay type: organism-based; conditions: salmonella enterica subsp. enterica serovar typhimurium, s9, 48 h
Salmonella typhimurium [26] = assay: Antimutagenic activity against Salmonella typhimurium TA1535 assessed as inhibition of NaN3-induced mutation at 500 ug/plate preincubated for 30 mins followed by top agar addition and measured after 48 hrs in presence of liver S9 fraction by Ames test relative to control; assay type: organism-based; conditions: salmonella enterica subsp. enterica serovar typhimurium, s9, 48 h
Salmonella typhimurium [27] = assay: Antimutagenic activity against Salmonella typhimurium TA1535 assessed as inhibition of NaN3-induced mutation at 250 ug/plate preincubated for 30 mins followed by top agar addition and measured after 48 hrs in presence of liver S9 fraction by Ames test relative to control; assay type: organism-based; conditions: salmonella enterica subsp. enterica serovar typhimurium, s9, 48 h
Salmonella typhimurium [28] = assay: Antimutagenic activity against Salmonella typhimurium TA1535 assessed as inhibition of NaN3-induced mutation at 100 ug/plate preincubated for 30 mins followed by top agar addition and measured after 48 hrs in presence of liver S9 fraction by Ames test relative to control; assay type: organism-based; conditions: salmonella enterica subsp. enterica serovar typhimurium, s9, 48 h
Salmonella typhimurium [29] = assay: Antimutagenic activity against Salmonella typhimurium TA1535 assessed as inhibition of NaN3-induced mutation at 50 ug/plate preincubated for 30 mins followed by top agar addition and measured after 48 hrs in presence of liver S9 fraction by Ames test relative to control; assay type: organism-based; conditions: salmonella enterica subsp. enterica serovar typhimurium, s9, 48 h
[30] = Neurotoxicity in Sprague-Dawley rat at 30 mg/kg, po measured after 4 hrs by rotarod test; assay type: toxicity, organism-based; conditions: in vivo
Procedure, shortened: (§5)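 Rat neurotoxicity after i.p. or p.o. dosing was scored as animals impaired / animals tested at each time point. For p.o. dosing, TD50 was obtained by probit analysis.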

[31] = Neurotoxicity in Sprague-Dawley rat at 30 mg/kg, po measured after 2 hrs by rotarod test; assay type: toxicity, organism-based; conditions: in vivo; procedure, shortened: as §5
Mus musculus [32] = assay: Anticonvulsant activity in CF-1 mouse model of maximal electroshock-induced seizure assessed as suppression of tonic hind limb extension at 100 mg/kg, ip measured at 1 hr post dose; assay type: functional, organism-based; procedure, shortened: as §1
[33] = Neurotoxicity in CF-1 mouse at 100 mg/kg, ip measured after 1 hr by rotarod test; assay type: toxicity, organism-based; conditions: in vivo; procedure, shortened: as §3
Rattus norvegicus [34] = assay: Anticonvulsant activity in Sprague-Dawley rat model of maximal electroshock-induced seizure assessed as suppression of tonic hind limb extension at 30 mg/kg, po measured at 1 hr post dose; assay type: functional, organism-based
Procedure, shortened: (§6)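 Rats given 30 mg/kg p.o. and tested by maximal electroshock at 150 mA. Scored as number protected / number tested (4 per group) at 0.25, 0.5, 1, 2 and 4 h after dosing.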

Rattus norvegicus [35] = assay: Anticonvulsant activity in Sprague-Dawley rat model of maximal electroshock-induced seizure assessed as suppression of tonic hind limb extension at 30 mg/kg, po measured at 2 hrs post dose; assay type: functional, organism-based; procedure, shortened: as §6
[36] = Neurotoxicity in Sprague-Dawley rat at 30 mg/kg, po measured after 0.25 hrs by rotarod test; assay type: toxicity, organism-based; conditions: in vivo; procedure, shortened: as §5
[37] = Neurotoxicity in Sprague-Dawley rat at 30 mg/kg, po measured after 0.5 hrs by rotarod test; assay type: toxicity, organism-based; conditions: in vivo; procedure, shortened: as §5
[38] = Neurotoxicity in Sprague-Dawley rat at 30 mg/kg, po measured after 1 hr by rotarod test; assay type: toxicity, organism-based; conditions: in vivo; procedure, shortened: as §5
[39] = Neurotoxicity in CF-1 mouse at 100 mg/kg, ip measured after 0.5 hrs by rotarod test; assay type: toxicity, organism-based; conditions: in vivo; procedure, shortened: as §3

Cc1cccc(C)c1OCC(=O)NCC(O)c1ccccc1 (stereo unspecified)
41%: inhibition (INH) (Salmonella typhimurium [22])
35%: inhibition (INH) (Salmonella typhimurium [27])
51%: inhibition (INH) (Salmonella typhimurium [23])
17%: inhibition (INH) (Salmonella typhimurium [25])
45%: inhibition (INH) (Salmonella typhimurium [24]) | inhibition (INH) (Salmonella typhimurium [28])
0.7 to 1.7: Activity index [18] | Activity index [19] | Activity index [20] | Activity index [21]
inactive: Activity (Mus musculus [1]) | Activity (Mus musculus [2]) | Activity (Mus musculus [3]) | Activity (Mus musculus [4]) | Activity (Mus musculus [5]) | Activity (Mus musculus [6]) | Activity (Mus musculus [7]) | Activity (Mus musculus [8]) | Activity (Mus musculus [9]) | Activity (Mus musculus [10]) | Activity (Mus musculus [11]) | Activity (Mus musculus [12])
13%: inhibition (INH) (Salmonella typhimurium [26])
58%: inhibition (INH) (Salmonella typhimurium [29])
Non-Toxic: Activity [13] | Activity [14] | Activity [15] | Activity [16] | Activity [17]

Cc1cccc(C)c1OCC(=O)NC(C)CO (stereo unspecified)
Toxic: Activity [14]
active: Activity (Mus musculus [3])
Non-Toxic: Activity [30] | Activity [31] | Activity [13] | Activity [33] | Activity [15] | Activity [17] | Activity [36] | Activity [37] | Activity [38]
inactive: Activity (Mus musculus [1]) | Activity (Mus musculus [2]) | Activity (Mus musculus [32]) | Activity (Mus musculus [4]) | Activity (Mus musculus [5]) | Activity (Mus musculus [6]) | Activity (Mus musculus [7]) | Activity (Mus musculus [8]) | Activity (Mus musculus [9]) | Activity (Mus musculus [10]) | Activity (Mus musculus [11]) | Activity (Mus musculus [12]) | Activity (Rattus norvegicus [34]) | Activity (Rattus norvegicus [35])

CC[C@@H](CO)NC(=O)COc1c(C)cccc1C
12%: inhibition (INH) (Salmonella typhimurium [29])
Non-Toxic: Activity [13] | Activity [39] | Activity [33] | Activity [15] | Activity [16] | Activity [17]
26%: inhibition (INH) (Salmonella typhimurium [25])
Toxic: Activity [14]
28%: inhibition (INH) (Salmonella typhimurium [23])
22%: inhibition (INH) (Salmonella typhimurium [28])
0.7 to 1.7: Activity index [18] | Activity index [19] | Activity index [20] | Activity index [21]
inactive: Activity (Mus musculus [1]) | Activity (Mus musculus [2]) | Activity (Mus musculus [32]) | Activity (Mus musculus [4]) | Activity (Mus musculus [5]) | Activity (Mus musculus [6]) | Activity (Mus musculus [7]) | Activity (Mus musculus [8]) | Activity (Mus musculus [9]) | Activity (Mus musculus [10]) | Activity (Mus musculus [11]) | Activity (Mus musculus [12])
34%: inhibition (INH) (Salmonella typhimurium [24])
43%: inhibition (INH) (Salmonella typhimurium [22])
19%: inhibition (INH) (Salmonella typhimurium [27])
active: Activity (Mus musculus [3])
24%: inhibition (INH) (Salmonella typhimurium [26])

Source: ChEMBL document CHEMBL4368872, “Synthesis and anticonvulsant activity of phenoxyacetyl derivatives of amines, including aminoalkanols and amino acids” (Medchemcomm, 2018)
